Key:
MX1 [1] = assay: Cytotoxicity against folate receptor over-expressing human MX1 cells after 72 hrs by MTT assay; type: functional, cell-based; conditions: MX1, 72 h
How it was run: (§1)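 Adherent monolayers in RPMI-1640 with 5% heat-inactivated FBS, 5% NuSerum and PenStrep, 37 °C, 5% CO2. Seeded 0.5–1.5 × 10^4 cells/well and left to attach overnight, then medium replaced. Compound diluted from DMSO stock to 0.5–5,000 nM final, DMSO ≤1%, 72 h. MTT 0.5 mg/mL for 3 h at 37 °C, formazan dissolved in acidic isopropanol/Triton, A570. IC50 from four-parameter logistic fit.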

[2] = Cytotoxicity against folate receptor deficient human WI38 cells after 72 hrs by MTT assay; type: functional, cell-based; conditions: WI-38, 72 h; how it was run: as §1
[3] = Cytotoxicity against folate receptor over-expressing mouse ID8 cells after 72 hrs by MTT assay; type: functional, cell-based; conditions: ID8, 72 h; how it was run: as §1
L1210 [4] = assay: Cytotoxicity against folate receptor over-expressing mouse L1210 cells after 72 hrs by MTT assay; type: functional, cell-based; conditions: L1210, 72 h
How it was run: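 L1210FR cells grown in suspension in supplemented RPMI-1640. Resuspended directly in test solutions, 0.5–5,000 nM final, at 0.5–0.8 × 10^4 cells/well, DMSO ≤1%. Incubated 72 h. MTT 0.5 mg/mL for 3 h at 37 °C, formazan dissolved in 0.1 N HCl/isopropanol with 10% Triton X-100, absorbance at 570 nm. IC50 from four-parameter logistic fit, with standard errors.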

WI-38 = assay: Selectivity index, ratio of IC50 for folate receptor deficient human WI38 cells to IC50 for folate receptor over-expressing mouse ID8 cells
MX1 [5] = assay: Cytotoxicity against folate receptor over-expressing human MX1 cells incubated for 24 hrs followed by 6 equiv GSH addition and further incubated for another 48 by MTT assay; type: functional, cell-based; conditions: MX1, 24 h
How it was run: (§2)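 Cells were exposed to the conjugate for 24 h, then reduced glutathione (GSH, 6 equiv.) was added and incubation continued 48 h, 72 h in total. Compound range 0.5–5,000 nM in RPMI-1640 medium, which contains folic acid. Read-out by MTT at 570 nm. IC50 from four-parameter logistic curve.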

L1210 [6] = assay: Cytotoxicity against folate receptor over-expressing mouse L1210 cells incubated for 24 hrs followed by 6 equiv GSH addition and further incubated for another 48 by MTT assay; type: functional, cell-based; conditions: L1210, 24 h; how it was run: as §2
L1210 [7] = assay: Selectivity index, ratio of IC50 for folate receptor deficient human WI38 cells to IC50 for folate receptor over-expressing mouse L1210 cells
MX1 [8] = assay: Cytotoxicity against folate receptor over-expressing human MX1 cells incubated for 24 hrs followed by 6 equiv GSH-OEt addition and further incubated for another 48 by MTT assay; type: functional, cell-based; conditions: MX1, 24 h
How it was run: (§3)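 After 24 h treatment with the conjugate, glutathione ethyl ester (GSH-OEt, 6 equiv.) was added, followed by a further 48 h, 72 h total. Cells-permeable thiol ester. Compound 0.5–5,000 nM in RPMI-1640 medium. MTT read-out at 570 nm. IC50 from four-parameter logistic fit.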

MX1 [9] = assay: Selectivity index, ratio of IC50 for folate receptor deficient human WI38 cells to IC50 for folate receptor over-expressing human MX1 cells
L1210 [10] = assay: Cytotoxicity against folate receptor over-expressing mouse L1210 cells incubated for 24 hrs followed by 6 equiv GSH-OEt addition and further incubated for another 48 by MTT assay; type: functional, cell-based; conditions: L1210, 24 h; how it was run: as §3

| SMILES | IC50 (MX1 [1]) [nM] | IC50 [2] [nM] | IC50 [3] [nM] | IC50 (L1210 [4]) [nM] | Ratio IC50 (WI-38) | IC50 (MX1 [5]) [nM] | IC50 (L1210 [6]) [nM] | Ratio IC50 (L1210 [7]) | IC50 (MX1 [8]) [nM] | Ratio IC50 (MX1 [9]) | IC50 (L1210 [10]) [nM] |
| --- | --- | --- | --- | --- | --- | --- | --- | --- | --- | --- | --- |
| CC(=O)O[C@@]12CO[C@@H]1C[C@H](O)[C@@]1(C)C(=O)[C@H](OC(=O)C3CC3)C3=C(C)[C@@H](OC(=O)[C@H](O)[C@H](C=C(C)C)NC(=O)OC(C)(C)C)C[C@@](O)([C@@H](OC(=O)c4ccccc4)[C@H]21)C3(C)C | 1.89 | 4.89 | 2.82 | 2.66 |  |  |  |  |  |  |  |
| CC(=O)O[C@H]1C(=O)[C@@]2(C)[C@H]([C@H](OC(=O)c3ccccc3)[C@]3(O)C[C@H](OC(=O)[C@H](O)[C@@H](NC(=O)c4ccccc4)c4ccccc4)C(C)=C1C3(C)C)[C@]1(OC(C)=O)CO[C@@H]1C[C@@H]2O [PACLITAXEL] | 5.59 | 55.7 | 13.8 | 27.6 |  |  |  |  |  |  |  |
| CC(=O)O[C@@]12CO[C@@H]1C[C@H](O)[C@@]1(C)C(=O)[C@H](OC(=O)C3CC3)C3=C(C)[C@@H](OC(=O)[C@H](OC(=O)Cc4ccccc4SSC(C)CCC(=O)NCCCOCCOCCOCCCNC(=O)c4ccc(CC5CCCCCc6c5nnn6CCOCCOCCOCCNC(=O)CC[C@@H](NC(=O)CC[C@@H](NC(=O)c5ccc(NCc6cnc7nc(N)nc(O)c7n6)cc5)C(=O)O)C(=O)N[C@H](CCCNC(=N)N)C(=O)O)cc4)[C@H](C=C(C)C)NC(=O)OC(C)(C)C)C[C@@](O)([C@@H](OC(=O)c4ccccc4)[C@H]21)C3(C)C (some centres undefined) | 3.43 | > 5000 | 2.52 | 3.51 | >1000 | 3.42 | 3.87 | >1000 | 2.08 | >1000 | 3.35 |

— ChEMBL document CHEMBL3399991, “Design, synthesis and biological evaluation of a highly-potent and cancer cell selective folate-taxoid conjugate” (Bioorg Med Chem, 2015)
